Results reported in ChEMBL document CHEMBL4152263, “Novel anticancer hybrids from diazen-1-ium-1,2-diolate nitric oxide donor and ROS inducer plumbagin: Design, synthesis and biological evaluations” (Eur J Med Chem, 2018).
Activity calls are given as the source filed them. No cut-off for these calls is given here.

Experiments:
MDA-MB-231 [1] = assay: Cytotoxicity against human MDA-MB-231 cells assessed as growth inhibition at 10 uM after 48 hrs by MTT assay relative to control; assay type: functional; conditions: MDA-MB-231, 48 h, read-out: GI
How it was run: (§1)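 Single-concentration MTT screen. Cells were seeded, allowed to adhere for 24 h, and exposed to compound for 48 h. MTT (5 mg/mL) was added for the last 4 h, then DMSO, with absorbance read at 570 nm. Result is inhibition rate (%) at the stated concentration; mean of three independent experiments.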

A549 [2] = assay: Cytotoxicity against human A549 cells assessed as growth inhibition at 10 uM after 48 hrs by MTT assay relative to control; assay type: functional; conditions: A549, 48 h, read-out: GI; how it was run: as §1
HepG2 [3] = assay: Cytotoxicity against human HepG2 cells assessed as growth inhibition at 10 uM after 48 hrs by MTT assay relative to control; assay type: functional; conditions: HepG2, 48 h, read-out: GI; how it was run: as §1
MDA-MB-231 [4] = assay: Cytotoxicity against human MDA-MB-231 cells assessed as growth inhibition after 48 hrs by MTT assay; assay type: functional, cell-based; conditions: MDA-MB-231, 48 h
How it was run: (§2)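 Cells seeded at 5.0 × 10^4/ml and left 24 h to adhere, then exposed to a range of test-compound concentrations for 44 h. MTT (5 mg/mL) was added for a further 4 h at 37 °C. Supernatant was removed, DMSO added, and OD read at 570 nm. IC50 after 48 h total exposure; mean ± SD, n = 3.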

HepG2 [5] = assay: Cytotoxicity against human HepG2 cells assessed as growth inhibition after 48 hrs by MTT assay; assay type: functional, cell-based; conditions: HepG2, 48 h; how it was run: as §2
A549 [6] = assay: Cytotoxicity against human A549 cells assessed as growth inhibition after 48 hrs by MTT assay; assay type: functional, cell-based; conditions: A549, 48 h; how it was run: as §2
HCT-116 = assay: Cytotoxicity against human HCT116 cells assessed as growth inhibition after 48 hrs by MTT assay; assay type: functional, cell-based; conditions: HCT-116, 48 h; how it was run: as §2
HK-2 = assay: Cytotoxicity against human HK2 cells assessed as growth inhibition after 48 hrs by MTT assay; assay type: cell-based; conditions: HK-2, 48 h; how it was run: as §2
WRL68 = assay: Cytotoxicity against human WRL68 cells assessed as growth inhibition after 48 hrs by MTT assay; assay type: cell-based; conditions: WRL68, 48 h; how it was run: as §2
[7] = Drug metabolism in human A549 cells assessed as nitric oxide production at 5 uM after 24 hrs by Griess assay; assay type: ADME, cell-based; conditions: a549, 24 h
How it was run: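 A549 cells were plated at 5.0 × 10^4/ml and treated in triplicate with compound at 5 μM for varying times up to 24 h. NO release was quantified as nitrite plus nitrate by Griess assay (commercial kit); mean ± SD, n = 3.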

[8] = Drug metabolism in human A549 cells assessed as nitric oxide production at 5 uM after 24 hrs in presence of nitric oxide scavenger carboxy-PTIO by Griess assay; assay type: ADME, cell-based; conditions: a549, 24 h
How it was run: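 A549 cells were pre-incubated with the NO scavenger carboxy-PTIO (50 μM) for 1 h, then treated with compound (5 μM) for 24 h. Proliferation was read by MTT and NO by Griess assay (nitrite/nitrate); mean ± SD of three independent experiments.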

A549 [9] = assay: Induction of reactive oxygen species formation in human A549 cells at 5 uM after 24 hrs by DCFH-DA probe-based flow cytometric analysis relative to control; assay type: functional
A549 [10] = assay: Induction of apoptosis in human A549 cells assessed as early apoptotic cells at 1 uM after 24 hrs by FITC-annexin V/propidium iodide staining-based flow cytometric analysis (reference value: 1.87%); assay type: functional
A549 [11] = assay: Induction of apoptosis in human A549 cells assessed as late apoptotic cells at 1 uM after 24 hrs by FITC-annexin V/propidium iodide staining-based flow cytometric analysis (reference value: 0.36%); assay type: functional
A549 [12] = assay: Induction of apoptosis in human A549 cells assessed as necrotic cells at 1 uM after 24 hrs by FITC-annexin V/propidium iodide staining-based flow cytometric analysis (reference value: 0.055%); assay type: functional
A549 [13] = assay: Induction of apoptosis in human A549 cells assessed as viable cells at 1 uM after 24 hrs by FITC-annexin V/propidium iodide staining-based flow cytometric analysis (reference value: 97.7%); assay type: functional; conditions: A549, 24 h, read-out: Activity
A549 [14] = assay: Induction of apoptosis in human A549 cells assessed as early apoptotic cells at 2 uM after 24 hrs by FITC-annexin V/propidium iodide staining-based flow cytometric analysis (reference value: 1.87%); assay type: functional
A549 [15] = assay: Induction of apoptosis in human A549 cells assessed as late apoptotic cells at 2 uM after 24 hrs by FITC-annexin V/propidium iodide staining-based flow cytometric analysis (reference value: 0.36%); assay type: functional
A549 [16] = assay: Induction of apoptosis in human A549 cells assessed as necrotic cells at 2 uM after 24 hrs by FITC-annexin V/propidium iodide staining-based flow cytometric analysis (reference value: 0.055%); assay type: functional
A549 [17] = assay: Induction of apoptosis in human A549 cells assessed as viable cells at 2 uM after 24 hrs by FITC-annexin V/propidium iodide staining-based flow cytometric analysis (reference value: 97.7%); assay type: functional; conditions: A549, 24 h, read-out: Activity
A549 [18] = assay: Induction of apoptosis in human A549 cells assessed as early apoptotic cells at 4 uM after 24 hrs by FITC-annexin V/propidium iodide staining-based flow cytometric analysis (reference value: 1.87%); assay type: functional
A549 [19] = assay: Induction of apoptosis in human A549 cells assessed as late apoptotic cells at 4 uM after 24 hrs by FITC-annexin V/propidium iodide staining-based flow cytometric analysis (reference value: 0.36%); assay type: functional
A549 [20] = assay: Induction of apoptosis in human A549 cells assessed as necrotic cells at 4 uM after 24 hrs by FITC-annexin V/propidium iodide staining-based flow cytometric analysis (reference value: 0.055%); assay type: functional
A549 [21] = assay: Induction of apoptosis in human A549 cells assessed as viable cells at 4 uM after 24 hrs by FITC-annexin V/propidium iodide staining-based flow cytometric analysis (reference value: 97.7%); assay type: functional; conditions: A549, 24 h, read-out: Activity
A549 [22] = assay: Induction of apoptosis in human A549 cells assessed as increase in late apoptotic cells after 24 hrs by FITC-annexin V/propidium iodide staining-based flow cytometric analysis; assay type: functional, cell-based
A549 [23] = assay: Cytotoxicity against human A549 cells assessed as growth inhibition at 5 uM after 24 hrs in presence of nitric oxide scavenger carboxy-PTIO by MTT assay
MDA-MB-231 [24] = assay: Cytotoxicity against human MDA-MB-231 cells assessed as growth inhibition at 40 uM after 48 hrs by MTT assay relative to control; assay type: functional; conditions: MDA-MB-231, 48 h, read-out: GI; how it was run: as §1
HepG2 [25] = assay: Cytotoxicity against human HepG2 cells assessed as growth inhibition at 40 uM after 48 hrs by MTT assay relative to control; assay type: functional; conditions: HepG2, 48 h, read-out: GI; how it was run: as §1
A549 [26] = assay: Cytotoxicity against human A549 cells assessed as growth inhibition at 40 uM after 48 hrs by MTT assay relative to control; assay type: functional; conditions: A549, 48 h, read-out: GI; how it was run: as §1
MDA-MB-231 [27] = assay: Cytotoxicity against human MDA-MB-231 cells assessed as growth inhibition at 20 uM after 48 hrs by MTT assay relative to control; assay type: functional; conditions: MDA-MB-231, 48 h, read-out: GI; how it was run: as §1
HepG2 [28] = assay: Cytotoxicity against human HepG2 cells assessed as growth inhibition at 20 uM after 48 hrs by MTT assay relative to control; assay type: functional; conditions: HepG2, 48 h, read-out: GI; how it was run: as §1
A549 [29] = assay: Cytotoxicity against human A549 cells assessed as growth inhibition at 20 uM after 48 hrs by MTT assay relative to control; assay type: functional; conditions: A549, 48 h, read-out: GI; how it was run: as §1

Structure (SMILES)	inhibition of growth at 10 µM (MDA-MB-231 [1]) [%]	inhibition of growth at 10 µM (A549 [2]) [%]	inhibition of growth at 10 µM (HepG2 [3]) [%]	IC50 (MDA-MB-231 [4]) [µM]	IC50 (HepG2 [5]) [µM]	IC50 (A549 [6]) [µM]	IC50 (HCT-116) [µM]	IC50 (HK-2) [µM]	IC50 (WRL68) [µM]	other results
CC1=C(CCC(=O)OCO/[N+]([O-])=N/N2CCOCC2)C(=O)c2c(O)cccc2C1=O	37.2	40.3	31.3	13.5	16.5	12.3	15.6	24.6	19.3	–
[O-]/[N+](=N\OCCl)N1CCCCC1	11.4	10.8	17.6	–	–	–	–	–	–	–
CC1=C(CCCC(=O)OCCCO/[N+]([O-])=N/N2CCOCC2)C(=O)c2c(O)cccc2C1=O	9.5	11.3	8.2	–	–	–	–	–	–	–
CC1=C(CCCC(=O)OCO/[N+]([O-])=N/N2CCOCC2)C(=O)c2c(O)cccc2C1=O	88.3	91.2	75.4	4.12	5.52	3.48	4.21	23.5	> 40	Drug metabolism [7]: Metabolite_Detected; Drug metabolism [8]: Metabolite_Notdetected; fold change (FC) (A549 [9]): 1.64; Activity (A549 [10]): 2.09%; Activity (A549 [11]): 4.18%; Activity (A549 [12]): 1.56%; viability at 1 µM (A549 [13]): 92.2%; Activity (A549 [14]): 3.74%; Activity (A549 [15]): 10.1%; Activity (A549 [16]): 6.53%; viability at 2 µM (A549 [17]): 79.6%; Activity (A549 [18]): 6.93%; Activity (A549 [19]): 30.3%; Activity (A549 [20]): 17.3%; viability at 4 µM (A549 [21]): 45.4%; Activity (A549 [22]): Dose-dependent effect; growth inhibition (GI) (A549 [23]): inactive
CC1=C(CCC(=O)O)C(=O)c2c(O)cccc2C1=O	–	–	–	–	–	–	–	–	–	inhibition of growth at 40 µM (MDA-MB-231 [24]): 8.7%; inhibition of growth at 40 µM (HepG2 [25]): 25.3%; inhibition of growth at 40 µM (A549 [26]): 12.3%
CC1=C(CCCC(=O)OCCCCO/[N+]([O-])=N/N2CCOCC2)C(=O)c2c(O)cccc2C1=O	30.6	38.2	32.2	–	–	–	–	–	–	–
CC1=C(CCCC(=O)OCCO/[N+]([O-])=N/N2CCOCC2)C(=O)c2c(O)cccc2C1=O	26.2	23.7	25	–	–	–	–	–	–	–
CC1=C(CCCC(=O)O)C(=O)c2c(O)cccc2C1=O	–	–	–	–	–	–	–	–	–	inhibition of growth at 20 µM (MDA-MB-231 [27]): 9.9%; inhibition of growth at 20 µM (HepG2 [28]): 28.6%; inhibition of growth at 20 µM (A549 [29]): 8.5%
CC1=C(CCC(=O)OCO/[N+]([O-])=N/N2CCCCC2)C(=O)c2c(O)cccc2C1=O	40.1	45	35.1	11.7	14.4	10.8	20.2	27.7	28.2	–
